Source: PMC4430720 (British Journal of Cancer, 2015)
Where two headings read alike, the source gives them in different places. Marks after values point to notes of the source that are not given here. Where a SMILES comes first, the peptide text is derived from it. Bridges are numbered along the chain shown (N, C = ends). [ ]: non-standard residue; d: D form. βAla = NCCC(=O)O

Columns and labels:
[1] = Pharmacokinetics of unincorporated CIGB-300 in plasma; assay type: in vivo, human; conditions: both groups; highest levels only during the first hour after injection
[2] = Safety evaluation: local and systemic adverse events; assay type: in vivo, human; conditions: both groups
Procedure, shortened: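 Patients received 35 or 70 mg intralesionally once daily for three consecutive days at weeks 1, 3 and 5. Local and systemic adverse events and routine laboratory parameters were recorded. Systemic toxicity was followed for 24 h after each dose, with cardiovascular monitoring during injection and vital signs. The probability of exceeding 30% grade 3 events per group was estimated.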

[3] = test system: B23/NPM; assay: In situ B23/NPM expression in tumour biopsies by immunohistochemistry; assay type: in vivo, human
Procedure, shortened: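 Paraffin-embedded tumour biopsies were taken before and after the three treatment cycles. After deparaffinisation, sections were immunostained with a human B23/NPM monoclonal primary antibody and a commercial immunostaining kit, developed with peroxidase and counterstained with hematoxylin. Pre/post values were compared by paired Student's t-test or Wilcoxon test, chosen by the Shapiro–Wilk normality result.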

[4] = assay type: in vivo, human; conditions: for Biological half-life (tumour): corrected for radioactive decay; for AUC24 (tumour): tumour uptake curve over 24 h; for Maximum uptake (mg CIGB-300): tumour uptake, two sites 0.5 ml each
Procedure, shortened: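 The first patient dose was 99mTc-labelled and injected at two equidistant points, ~2 cm deep (0.5 ml each). Whole-body gamma-camera images were taken at 10 min and 1, 2, 4, 8, 12, 24 h, with tumour static views at 3 and 24 h. Uptake was quantified by MIRD methodology, with tumour mass from baseline MRI. Half-life used decay-corrected fits, and AUC used mono/biexponential fits.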

[5] = 2 ml at a single tumour site, ref Soriano-García et al, 2013, cited from earlier work
[6] = test system: stage IIB cervical cancer; assay: Therapeutic response by MRI; assay type: in vivo, human; conditions: 1-year follow-up
Procedure, shortened: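 MRI response was graded by RECIST before and after three peptide cycles, then quarterly for 1 year. Follow-up came after chemoradiotherapy: cisplatin 40 mg m−2 weekly for 6 weeks with 5040 cGy external beam in 28 fractions, then 2600 cGy intracavitary in four fractions. CT and abdominal/gynaecological ultrasonography were used to detect metastasis.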

[7] = test system: human cervical cancer SiHa cells; assay: Antitumour activity of different CIGB-300 regimens; assay type: in vivo, NIH nu/nu nude mice; conditions: 200 μg intratumoural per injection, tumour volume by caliper
[8] = assay type: in vivo, NIH nu/nu nude mice; conditions: 100 μg 99mTc-radiolabelled CIGB-300 intratumour in 0.2 or 0.5 ml PBS
Procedure, shortened: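 Female 6–8-week NIH nu/nu mice carried subcutaneous SiHa xenografts (5 × 10^6 cells, right inguinal flank). At 150 mm3, tumours received 100 μg 99mTc-labelled test compound in 0.025, 0.05, 0.2 or 0.5 ml PBS. Planar gamma-camera images were taken immediately and at 0.25, 1, 4, 24, 48 h. Tumour ROI signal was expressed as percent of the total initial image.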

[9] = test system: high-grade squamous intraepithelial lesions; conditions: intralesional injections; ref Solares et al, 2009; cited from earlier work
[10] = test system: histamine; assay: Histamine levels in plasma; assay type: in vivo, human; conditions: both groups
Procedure, shortened: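 Stage IIB cervical carcinoma patients received 35 or 70 mg intralesionally. Plasma histamine was measured by commercial EIA before, immediately after, and 5, 15, 30 and 60 min after the first administration. Spearman rank correlation was run between histamine and plasma peptide concentration, and between histamine and allergic-reaction severity.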

For `CSCC[C@@H]1NC(=O)[C@H](Cc2c[nH]c3ccccc23)NC(=O)[C@@H](NC(=O)CCNC(=O)[C@H](CCC(N)=O)NC(=O)[C@@H]2CCCN2C(=O)[C@@H]2CCCN2C(=O)[C@H](CCCNC(=N)N)NC(=O)[C@H](CCCNC(=N)N)NC(=O)[C@H](CCCNC(=N)N)NC(=O)[C@H](CCC(N)=O)NC(=O)[C@H](CCCNC(=N)N)NC(=O)[C@H](CCCNC(=N)N)NC(=O)[C@H](CCCCN)NC(=O)[C@H](CCCCN)NC(=O)[C@H](CCCNC(=N)N)NC(=O)CN)CSSC[C@@H](C(=O)O)NC(=O)[C@H]([C@@H](C)O)NC(=O)CNC(=O)[C@H](CC(C)C)NC(=O)[C@H](Cc2c[nH]cn2)NC(=O)[C@H](CCCNC(=N)N)NC(=O)[C@@H]2CCCN2C(=O)[C@H](CO)NC1=O` [CIGB-300] (H-GRKKRRQRRRPPQ[βAla]CWMSPRHLGTC-OH; disulfide 15-25; N-terminus and C-terminus assumed), which “CIGB-300 levels in blood over time” value [1] is on record?
Its value is “near undetectable after 8 h”.

What about the “Blood counts and serum chemistry values, baseline vs post-treatment” value [2] of the same compound?
The value was “no differences”.

And the “B23/nucleophosmin expression at the nucleoplasm” value ([3]; after CIGB-300 treatment)?
The value was “not considerably modified”.

What about the “Patients with reduced nucleolar B23/NPM expression after CIGB-300 treatment” value ([3]; evaluated patients of both groups) of the same compound?
Its value is 10 out of the 12.

And the “Levels of in situ B23/NPM in tumour biopsies, post CIGB-300” value ([3]; group I (35 mg), N=6, mean±s.d., baseline 56.0±17.6, Student's t-test p 0.14)?
Its value is 36.4±18.9.

What about the “Biological half-life (tumour)” value ([4]; group I 35 mg, N=6, mean±s.d.) of the same compound?
Its value is 3.9±0.9 (2.6–5.5) h.

And the “Biological half-life (tumour)” value ([4]; group II 70 mg, N=7, mean±s.d.)?
Its value is 6.2±1.9 (3.5–10.1) h.

And the “Maximum uptake (mg CIGB-300 per g tumour)” value ([4]; group II 70 mg, tumour mass estimated by MRI, N=6, mean±s.d.)?
Its value is 1.1±0.8 (0.4–2.7) ^b mg g^−1.

And the “Maximum tumour uptake, 70 mg compared with 35 mg” value ([4]; mean values, P=0.01)?
The value was “two-fold higher”.

And the “AUC24 (tumour)” value ([4]; group I 35 mg, N=6, mean±s.d.)?
Its value is 132±72.2 (45.3–235) mg h.

What about the “AUC24 (tumour)” value ([4]; group II 70 mg, N=7, mean±s.d.) of the same compound?
The value was 385±167 (90.3–646) mg h.

And the “Maximum uptake (mg CIGB-300)” value ([4]; group I 35 mg intralesional, N=6, mean±s.d.)?
Its value is 16.1±8.9 (3.8–27.2) mg.

What about the “Maximum uptake (mg CIGB-300)” value ([4]; group II 70 mg intralesional, N=7, mean±s.d.) of the same compound?
The value was 31.3±12.9 (9.9–48.7) mg.

What about the Maximum tumour uptake ([5]; 35 mg) of the same compound?
Its Maximum tumour uptake is 14.9 ± 6.4 mg.

And the Maximum tumour uptake ([5]; 70 mg)?
The Maximum tumour uptake was 10.4 ± 8.3 mg.

What about the “Deaths because of disease progression, whole trial” value ([6]; both groups) of the same compound?
The value was “four”.

And the “Deaths because of disease progression, group I” value ([6]; group I (35 mg))?
The value was “three”.

What about the “Three cycles of three consecutive daily injections” value [7] of the same compound?
The value was “minimal frequency required to reduce tumour growth”.

What about the “CIGB-300 tumour uptake, higher injection volume” value [8] of the same compound?
The value was “worse tumour uptake”.

What about the “Patients with full histological regression” value [9] of the same compound?
The value was 19%.

What about the “Patients with significant colposcopic response” value [9] of the same compound?
Its value is 90%.

What about the “Previously positive patients with negative human papillomavirus DNA” value [9] of the same compound?
Its value is 48%.

What about the “Time to return of plasmatic histamine to normal levels (1 ng ml^−1)” value ([10]; after first injection, rapid increase first) of the same compound?
The value was 15 min.

What about the “Overall histamine median when grade 1 allergic-like events occurred” value ([10]; plasma) of the same compound?
Its value is 0.7 ng/mL.

And the “Overall histamine median when grade 2 allergic-like events occurred” value ([10]; plasma)?
Its value is 3.5 ng/mL.
